According to ChEMBL document CHEMBL1121573, “2-(Aminomethyl)phenols, a new class of saluretic agents. 1. Effects of nuclear substitution” (J Med Chem, 1980):

What was measured:
Rattus norvegicus [1] = assay: Oral diuretic activity was evaluated by measuring Na+ excretion in Rat at 9 mg/kg […] ( 0 - 5 hr); assay type: ADME, organism-based, Urine; parameters: dose 9 mg/kg
Method in brief: (§1)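 Female Charles-River rats (150–170 g) were kept overnight on a sugar diet with water ad libitum. Compound was dissolved in DMF, then diluted with water containing Tween 80 (3 drops/100 mL) to a final 4% DMF, and given po in 5.0 mL. Rats were housed three per metabolism cage. Urine from 0–5 h was analysed for Na+, K+ and Cl−, with concurrent placebo controls. Values are mequiv × 100 per cage, geometric mean of three cages per dose.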

Canis familiaris [2] = assay: Oral diuretic activity was evaluated by measuring Na+ excretion in dog at 1 mg/kg after ip administration ( 0 - 6 hr); assay type: ADME, organism-based, Canis lupus familiaris, Urine; parameters: dose 1 mg/kg, route intraperitoneal; settings: in vivo
Method in brief: (§2)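 Spontaneous urine was pooled with bladder urine collected by catheterization at 6 h. Volume was measured and Na+, K+ and Cl− were determined by standard methods. Values are geometric means.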

Canis familiaris [3] = assay: Oral diuretic activity was evaluated by measuring Na+ excretion in dog at 2 mg/kg after […] ( 0 - 6 hr); assay type: ADME, organism-based, Canis lupus familiaris, Urine; parameters: dose 2 mg/kg; settings: in vivo
Method in brief: (§3)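 Dogs; spontaneous urine was pooled with bladder urine drained by catheter at the end of 6 h. Urine volume was measured, and aliquots were assayed for Na+, K+ and Cl− by standard methods. Values are geometric means, expressed as mequiv over 0–6 h.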

Canis familiaris [4] = assay: Oral diuretic activity was evaluated by measuring K+ excretion in dog at 5 mg/kg after ip administration ( 0 - 6 hr); assay type: ADME, organism-based, Canis lupus familiaris, Urine; parameters: dose 5 mg/kg, route intraperitoneal; settings: in vivo; method in brief: as §2
Rattus norvegicus [5] = assay: Oral diuretic activity was evaluated by measuring Na+ excretion in Rat at 27 mg/kg […] ( 0 - 5 hr); assay type: ADME, organism-based, Urine; parameters: dose 27 mg/kg; method in brief: as §1
Rattus norvegicus [6] = assay: Oral diuretic activity was evaluated by measuring Na+ excretion in Rat at 3 mg/kg […] ( 0 - 5 hr); assay type: ADME, organism-based, Urine; parameters: dose 3 mg/kg; method in brief: as §1
Canis familiaris [7] = assay: Oral diuretic activity was evaluated by measuring Na+ excretion in dog at 5 mg/kg after […] ( 0 - 6 hr); assay type: ADME, organism-based, Canis lupus familiaris, Urine; parameters: dose 5 mg/kg; settings: in vivo; method in brief: as §3
Canis familiaris [8] = assay: Compound administered intravenously at a dose of 5 mg/kg was evaluated for salidiuretic activity measured as sodium ion excretion in Dog; assay type: ADME, organism-based, Canis lupus familiaris, Urine; parameters: dose 5 mg/kg, route intravenous; settings: in vivo, iv
Method in brief: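 Conditioned female mongrel dogs, postabsorptive, water-loaded (500 mL po) 1 h before sodium pentobarbital anesthesia (30 mg/kg iv). Bladder catheter; creatinine 4 g sc; phosphate–mannitol buffer pH 7.4 infused (3.0 mL/min) throughout. […] Urine Na+ measured; response scored 0–6.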

Canis familiaris [9] = assay: Oral diuretic activity was evaluated by measuring K+ excretion in dog at 2 mg/kg after ip administration ( 0 - 6 hr); assay type: ADME, organism-based, Canis lupus familiaris, Urine; parameters: route intraperitoneal, dose 2 mg/kg; settings: in vivo; method in brief: as §2
Rattus norvegicus [10] = assay: Oral diuretic activity was evaluated by measuring K+ excretion in Rat at 3 mg/kg […] ( 0 - 5 hr); assay type: ADME, organism-based, Urine; parameters: dose 3 mg/kg
Method in brief: (§4)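 Female Charles-River rats (150–170 g) were kept overnight on a sugar diet with water ad libitum. Test substance was dissolved in DMF and diluted with water containing Tween 80 to a final 4% DMF vehicle, then given po in 5.0 mL. Rats were housed three per metabolism cage, and 0–5 h urine was assayed for Na⁺, K⁺ and Cl⁻ alongside concurrent placebo groups. Values are mequiv × 100 per cage, geometric means of three cages per dose.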

Rattus norvegicus [11] = assay: Oral diuretic activity was evaluated by measuring K+ excretion in Rat at 81 mg/kg […] ( 0 - 5 hr); assay type: ADME, organism-based, Urine; parameters: dose 81 mg/kg; method in brief: as §4
Rattus norvegicus [12] = assay: Oral diuretic activity was evaluated by measuring K+ excretion in Rat at 9 mg/kg after […] ( 0 - 5 hr); assay type: ADME, organism-based, Urine; parameters: dose 9 mg/kg; settings: in vivo; method in brief: as §4
Canis familiaris [13] = assay: Oral diuretic activity was evaluated by measuring K+ excretion in dog at 1 mg/kg after […] ( 0 - 6 hr); assay type: ADME, organism-based, Canis lupus familiaris, Urine; parameters: dose 1 mg/kg; settings: in vivo; method in brief: as §2
Rattus norvegicus [14] = assay: Evaluated for salidiuretic activity measured as sodium ion excretion in Rat, administered orally at a dose of 50 mg/kg; assay type: functional, Urine; parameters: unit not given beside the values; settings: route oral
Method in brief: (§5)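 Female Charles-River rats (150–170 g), overnight on sugar diet with water ad libitum. Compound dissolved in DMF, diluted with water containing Tween 80 (final 4% DMF), given po in 5.0 mL; concurrent vehicle placebo. Three rats per metabolism cage; 0–5 h urine analysed for Na+, K+, Cl-. Values: mequiv × 100 per cage, geometric means of three cages per dose; scored 0–6 by Na+.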

[15] = Compound administered orally at a dose of 5 mg/kg was evaluated for salidiuretic activity measured as sodium ion excretion in Rat; assay type: organism-based; parameters: dose 5 mg/kg; settings: Urine; method in brief: as §5
Canis familiaris [16] = assay: Oral diuretic activity was evaluated by measuring Cl- excretion in dog at 5 mg/kg after […] ( 0 - 6 hr); assay type: ADME, organism-based, Canis lupus familiaris, Urine; parameters: dose 5 mg/kg, route intraperitoneal; settings: in vivo
[17] = Evaluated for salidiuretic activity measured as sodium ion excretion in Rat, administered orally at a dose of 16.5 mg/kg; assay type: organism-based; parameters: dose 16.5 mg/kg; settings: Urine; method in brief: as §5
Rattus norvegicus [18] = assay: Oral diuretic activity was evaluated by measuring Cl- excretion in Rat at 27 mg/kg after […] ( 0 - 5 hr); assay type: ADME, organism-based, Urine; parameters: dose 27 mg/kg, route intraperitoneal; settings: in vivo
Canis familiaris [19] = assay: Oral diuretic activity was evaluated by measuring Cl- excretion in dog at 2 mg/kg after […] ( 0 - 6 hr); assay type: ADME, organism-based, Canis lupus familiaris, Urine; parameters: dose 2 mg/kg, route intraperitoneal; settings: in vivo
Rattus norvegicus [20] = assay: Oral diuretic activity was evaluated by measuring Cl- excretion in Rat at 3 mg/kg after […] ( 0 - 5 hr); assay type: ADME, organism-based, Urine; parameters: dose 3 mg/kg, route intraperitoneal; settings: in vivo
Rattus norvegicus [21] = assay: Oral diuretic activity was evaluated by measuring Cl- excretion in Rat at 9 mg/kg […] ( 0 - 5 hr); assay type: ADME, organism-based, Urine; parameters: dose 9 mg/kg; settings: in vivo; method in brief: as §4
Canis familiaris [22] = assay: Oral diuretic activity was evaluated by measuring Cl- excretion in dog at 1 mg/kg after […] ( 0 - 6 hr); assay type: ADME, organism-based, Canis lupus familiaris, Urine; parameters: dose 1 mg/kg, route intraperitoneal; settings: in vivo
Rattus norvegicus [23] = species on record: Rattus norvegicus; assay: Time taken for the decrease in arterial pressure was measured; assay type: functional, Artery
Rattus norvegicus [24] = assay: Maximum fall in mean arterial blood pressure was measured in SH rats when compound was administered at 20 mg/kg perorally; assay type: functional; settings: route oral
Rattus norvegicus [25] = assay: Maximum fall in mean arterial blood pressure was measured in SH rats when compound was administered at 40 mg/kg perorally; assay type: functional; settings: route oral
Rattus norvegicus [26] = assay: Oral diuretic activity was evaluated by measuring K+ excretion in Rat at 27 mg/kg after po administration ( 0 - 5 hr); settings: in vivo
Rattus norvegicus [27] = assay: Oral diuretic activity was evaluated by measuring Cl- excretion in Rat at 81 mg/kg after po administration ( 0 - 5 hr); settings: in vivo
Rattus norvegicus [28] = assay: Compound administered orally at a dose of 1 mg/kg was evaluated for salidiuretic activity measured as sodium ion excretion in Rat; settings: in vivo, po

Q: Which Diuretic activity (Rattus norvegicus [1]) does the source give for `CC(C)(C)c1cc(Cl)c(O)c(CN)c1.Cl` here?
A: 2.68

Q: What about the Diuretic activity (Canis familiaris [2]) of the same compound?
A: 28.38

Q: And the Diuretic activity (Canis familiaris [3])?
A: 40.38

Q: What about the Diuretic activity (Canis familiaris [4]) of the same compound?
A: 10.38

Q: What about the Diuretic activity (Rattus norvegicus [5]) of the same compound?
A: 3.16

Q: What about the Diuretic activity (Rattus norvegicus [6]) of the same compound?
A: 1.75

Q: What about the Diuretic activity (Canis familiaris [7]) of the same compound?
A: 43.13

Q: And the Diuretic activity (Canis familiaris [8])?
A: > 900

Q: And the Diuretic activity (Canis familiaris [9])?
A: 9.13

Q: And the Diuretic activity (Rattus norvegicus [10])?
A: 0.52

Q: And the Diuretic activity (Rattus norvegicus [11])?
A: 0.9

Q: What about the Diuretic activity (Rattus norvegicus [12]) of the same compound?
A: 0.71

Q: What about the Diuretic activity (Canis familiaris [13]) of the same compound?
A: 6.5

Q: What about the Diuretic activity (Rattus norvegicus [14]) of the same compound?
A: 3.9

Q: What about the Diuretic activity [15] of the same compound?
A: 3.6

Q: What about the Diuretic activity (Canis familiaris [16]) of the same compound?
A: 54.25

Q: What about the Diuretic activity [17] of the same compound?
A: 4.2

Q: And the Diuretic activity (Rattus norvegicus [18])?
A: 4.31

Q: What about the Diuretic activity (Canis familiaris [19]) of the same compound?
A: 51.63

Q: And the Diuretic activity (Rattus norvegicus [20])?
A: 2.4

Q: And the Diuretic activity (Rattus norvegicus [21])?
A: 3.7

Q: And the Diuretic activity (Canis familiaris [22])?
A: 38.25

Q: And the Duration (Rattus norvegicus [23])?
A: 24 h

Q: What about the MAP (Rattus norvegicus [24]) of the same compound?
A: 9 mmHg

Q: And the MAP (Rattus norvegicus [25])?
A: 35 mmHg

Q: What about the Diuretic activity (Rattus norvegicus [26]) of the same compound?
A: 0.94

Q: And the Diuretic activity (Rattus norvegicus [27])?
A: 4.87

Q: What about the Diuretic activity (Rattus norvegicus [28]) of the same compound?
A: 2.1
